Data published in PubChem BioAssay AID695 (The Scripps Research Institute Molecular Screening Center, 2007).

Target: Steroidogenic factor 1 (Homo sapiens) (UniProt Q13285)
Assay: SF-1 driven luciferase reporter response, dose response, counter-screen for RORA activator project, CHO-K1 cells (AID 695)
Details: CHO-K1 SF1 luciferase transactivation, luminescence
How it was run: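 Material: CHO-K1 cells with Gal4-SF-1 fusion and luciferase reporter. Compound: 10-point 1:3 dilution series from nominal 100 µM top dose. Incubation: 20 h compound treatment, 37 °C. Detection: SteadyLite luminescence. Evaluation: EC50 from four-parameter dose-response curve fit. Replicates: triplicate.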

Structure (SMILES)	EC50 [nM]
O=C1COc2ccc(OCc3ccc(F)cc3)cc21	1710
C=CCOc1ccc(/C=C/C(C)=N\O)cc1	1020
